# Reference: ChEMBL document CHEMBL2375276, “Antibacterial oxazolidinone analogues having a N-hydroxyacetyl-substituted seven-membered [1,2,5]triazepane or [1,2,5]oxadiazepane C-ring unit” (Eur J Med Chem, 2013)
# How the values were obtained:
# Assay type in all cases: functional
# Haemophilus influenzae [1] = experiment: Antibacterial activity against Haemophilus influenzae SR27914 clinical isolate assessed as growth inhibition by CLSI broth microdilution method
# Method in brief: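 MIC by CLSI broth microdilution using Haemophilus test medium.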
# Staphylococcus aureus [2] = experiment: Antibacterial activity against linezolid-resistant Staphylococcus aureus NRS271 assessed as growth inhibition by CLSI broth microdilution method
# Method in brief: (§1)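 MIC by CLSI broth microdilution in cation-adjusted Mueller-Hinton broth. Lowest concentration inhibiting growth taken as MIC.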
# Staphylococcus aureus [3] = experiment: Antibacterial activity against Staphylococcus aureus Smith assessed as growth inhibition by CLSI broth microdilution method
# Method in brief: (§2)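 MIC by CLSI broth microdilution in cation-adjusted Mueller-Hinton broth; S. pneumoniae medium supplemented with 5% lysed horse blood.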
# Staphylococcus aureus [4] = experiment: Antibacterial activity against Staphylococcus aureus SR20549 clinical isolate assessed as growth inhibition by CLSI broth microdilution method; method in brief: as §2
# Moraxella catarrhalis [5] = experiment: Antibacterial activity against Moraxella catarrhalis SR26840 clinical isolate assessed as growth inhibition by CLSI broth microdilution method; method in brief: as §2
# Enterococcus faecium [6] = experiment: Antibacterial activity against Enterococcus faecium SR7940 clinical isolate assessed as growth inhibition by CLSI broth microdilution method; method in brief: as §2
# Enterococcus faecalis [7] = experiment: Antibacterial activity against Enterococcus faecalis SR1004 clinical isolate assessed as growth inhibition by CLSI broth microdilution method; method in brief: as §2
# Streptococcus pneumoniae [8] = experiment: Antibacterial activity against Streptococcus pneumoniae SR26207 clinical isolate assessed as growth inhibition by CLSI broth microdilution method; method in brief: as §2
# Staphylococcus aureus [9] = experiment: Antibacterial activity against methicillin-resistant Staphylococcus aureus SR3637 infected in JCL/ICR mouse systemic infection model assessed as mortality administered as po measured over 7 days; conditions: 168 h
# Method in brief: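 Five-week-old male JCL/ICR mice (20–25 g), five per group. Infected intraperitoneally with 0.5 or 1.0 mL bacterial suspension (about 100× LD50). Oral dosing 1 h post-infection. Mortality followed 7 days; ED50 with 95% confidence limits by logit method.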
# Staphylococcus aureus [10] = experiment: Ratio of eperezolid MIC to compound MIC for Staphylococcus aureus SR20549 clinical isolate
# Staphylococcus aureus [11] = experiment: Ratio of linezolid MIC to compound MIC for Staphylococcus aureus Smith
# Enterococcus faecalis [12] = experiment: Ratio of linezolid MIC to compound MIC for Enterococcus faecalis SR1004 clinical isolate
# Streptococcus pneumoniae [13] = experiment: Ratio of linezolid MIC to compound MIC for Streptococcus pneumoniae SR26207 clinical isolate
# Staphylococcus aureus [14] = experiment: Antibacterial activity against methicillin-resistant Staphylococcus aureus SR3637 infected in JCL/ICR mouse systemic infection model assessed as mortality administered as iv measured over 7 days; conditions: 168 h
# Method in brief: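 Five-week-old male JCL/ICR mice (20–25 g), five per group. Infected intraperitoneally with 0.5 or 1.0 mL bacterial suspension (about 100× LD50). Intravenous dosing 1 h post-infection. Mortality followed 7 days; ED50 with 95% confidence limits by logit method.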
# Moraxella catarrhalis [15] = experiment: Ratio of linezolid MIC to compound MIC for Moraxella catarrhalis SR26840 clinical isolate
# Enterococcus faecium [16] = experiment: Ratio of eperezolid MIC to compound MIC for Enterococcus faecium SR7940 clinical isolate
# Streptococcus pneumoniae [17] = experiment: Ratio of eperezolid MIC to compound MIC for Streptococcus pneumoniae SR26207 clinical isolate
# Haemophilus influenzae [18] = experiment: Ratio of eperezolid MIC to compound MIC for Haemophilus influenzae SR27914 clinical isolate
# Haemophilus influenzae [19] = experiment: Ratio of linezolid MIC to compound MIC for Haemophilus influenzae SR27914 clinical isolate
# Moraxella catarrhalis [20] = experiment: Ratio of eperezolid MIC to compound MIC for Moraxella catarrhalis SR26840 clinical isolate
# Staphylococcus aureus [21] = experiment: Ratio of eperezolid MIC to compound MIC for Staphylococcus aureus Smith
# Staphylococcus aureus [22] = experiment: Antibacterial activity against methicillin-resistant Staphylococcus aureus SR3637 assessed as growth inhibition by CLSI broth microdilution method; method in brief: as §1
# Enterococcus faecalis [23] = experiment: Ratio of eperezolid MIC to compound MIC for Enterococcus faecalis SR1004 clinical isolate
# Enterococcus faecium [24] = experiment: Ratio of linezolid MIC to compound MIC for Enterococcus faecium SR7940 clinical isolate
# Staphylococcus aureus [25] = experiment: Ratio of linezolid MIC to compound MIC for Staphylococcus aureus SR20549 clinical isolate
Structure (SMILES),MIC (Haemophilus influenzae [1]),MIC (Staphylococcus aureus [2]),MIC (Staphylococcus aureus [3]),MIC (Staphylococcus aureus [4]),MIC (Moraxella catarrhalis [5]),MIC (Enterococcus faecium [6]),MIC (Enterococcus faecalis [7]),MIC (Streptococcus pneumoniae [8]),Ratio (Staphylococcus aureus [10]),Ratio (Staphylococcus aureus [11]),Ratio (Enterococcus faecalis [12]),Ratio (Streptococcus pneumoniae [13]),Ratio (Moraxella catarrhalis [15]),Ratio (Enterococcus faecium [16]),Ratio (Streptococcus pneumoniae [17]),Ratio (Haemophilus influenzae [18]),Ratio (Haemophilus influenzae [19]),Ratio (Moraxella catarrhalis [20]),Ratio (Staphylococcus aureus [21]),Ratio (Enterococcus faecalis [23]),other results
CC(=O)NC[C@H]1CN(c2cc(F)c(N3CCON(C(=O)CO)CC3)c(F)c2)C(=O)O1,16 µg/mL,32 µg/mL,2 µg/mL,2 µg/mL,8 µg/mL,2 µg/mL,4 µg/mL,1 µg/mL,–,–,–,–,–,–,–,–,–,–,–,–,–
CC(=O)NC[C@H]1CN(c2cc(F)c(N3CCNOCC3)c(F)c2)C(=O)O1,16 µg/mL,16 µg/mL,1 µg/mL,1 µg/mL,4 µg/mL,1 µg/mL,2 µg/mL,0.25 µg/mL,–,–,–,–,–,–,–,–,–,–,–,–,–
CC(=S)NC[C@H]1CN(c2ccc(N3CCNN(C(=O)CO)CC3)c(F)c2)C(=O)O1,2 µg/mL,8 µg/mL,0.25 µg/mL,0.5 µg/mL,1 µg/mL,0.5 µg/mL,0.5 µg/mL,≤ 0.063 µg/mL,4,4,4,4,4,4,4,4,4,4,4,4,ED50 (Staphylococcus aureus [9]): > 10 mg/kg; ED50 (Staphylococcus aureus [14]): 2.95 mg/kg; MIC (Staphylococcus aureus [22]): 0.25 µg/mL; Ratio (Enterococcus faecium [24]): 4; Ratio (Staphylococcus aureus [25]): 4
CC(=S)NC[C@H]1CN(c2cc(F)c(N3CCNN(C(=O)CO)CC3)c(F)c2)C(=O)O1,2 µg/mL,1 µg/mL,0.25 µg/mL,0.125 µg/mL,0.5 µg/mL,0.125 µg/mL,0.25 µg/mL,0.063 µg/mL,4,4,4,4,4,4,4,4,4,4,4,4,ED50 (Staphylococcus aureus [9]): 9.83 mg/kg; ED50 (Staphylococcus aureus [14]): 2.95 mg/kg; MIC (Staphylococcus aureus [22]): 0.125 µg/mL; Ratio (Enterococcus faecium [24]): 4; Ratio (Staphylococcus aureus [25]): 4
CC(=S)NC[C@H]1CN(c2cc(F)c(N3CCON(C(=O)CO)CC3)c(F)c2)C(=O)O1,4 µg/mL,2 µg/mL,0.25 µg/mL,0.125 µg/mL,1 µg/mL,0.25 µg/mL,0.25 µg/mL,0.063 µg/mL,4,4,4,4,4,4,4,4,4,4,4,4,Ratio (Enterococcus faecium [24]): 4; Ratio (Staphylococcus aureus [25]): 4
CC(=S)NC[C@H]1CN(c2cc(F)c(N3CCNOCC3)c(F)c2)C(=O)O1,2 µg/mL,4 µg/mL,0.25 µg/mL,0.25 µg/mL,1 µg/mL,0.125 µg/mL,0.25 µg/mL,0.063 µg/mL,–,–,–,–,–,–,–,–,–,–,–,–,–
COC(=S)NC[C@H]1CN(c2cc(F)c(N3CCON(C(=O)CO)CC3)c(F)c2)C(=O)O1,4 µg/mL,2 µg/mL,0.25 µg/mL,0.25 µg/mL,1 µg/mL,0.25 µg/mL,0.5 µg/mL,0.125 µg/mL,4,4,4,4,4,4,4,4,4,4,4,4,Ratio (Enterococcus faecium [24]): 4; Ratio (Staphylococcus aureus [25]): 4
COC(=S)NC[C@H]1CN(c2cc(F)c(N3CCNOCC3)c(F)c2)C(=O)O1,8 µg/mL,4 µg/mL,0.5 µg/mL,0.25 µg/mL,1 µg/mL,0.25 µg/mL,0.5 µg/mL,0.125 µg/mL,–,–,–,–,–,–,–,–,–,–,–,–,–
O=C(CO)N1CCN(c2ccc(N3C[C@H](Cn4ccnn4)OC3=O)cc2F)CCN1,16 µg/mL,64 µg/mL,4 µg/mL,2 µg/mL,8 µg/mL,4 µg/mL,4 µg/mL,1 µg/mL,–,–,–,–,–,–,–,–,–,–,–,–,ED50 (Staphylococcus aureus [14]): 0.77 mg/kg
